Sampled rows, rich in hits. Any-hit rate of the full collection: about 1.8%.
MLLE-PAM2 inh: inhibitors of microRNA-mediated deadenylation, human PABP1 MLLE binding; AID 588489; hit rate 0.36% among 360,000; inhibition, % at 20 µM; GST-MLLE / FITC-PAM2 fluorescence polarization; in the data active means inhibition above about 35%, passing the limit was not always enough;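 further: plate controls were DMSO wells with GST-MLLE for no effect and wells lacking GST-MLLE protein for full effect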
UBC9 SUMO inh: inhibitors of human SUMOylation (UBC9). AID 2006. HTRF SUMOylation assay, SAE1/SAE2 + UBC9, in vitro. hit rate 0.36% among 290,000. P63279. inhibition, % at 35 µM; in the data active means inhibition above about 50%, passing the limit was not always enough; inconclusive means no clear call, values can overlap the other calls
core dimer inh: blocks dimerization of HCV core protein. TR-FRET GST/Flag-core106 dimerization, 1536-well. AID 1899. inhibition, % at 5 µM. hit rate 0.33% among 300,000;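 active means inhibition above the mean of all tested compounds plus 3 SD, set per screening campaign, cut at about 45% in these data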
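System – GST-tagged and Flag-tagged HCV core protein residues 1-106 · Repeats – one well for each compound · Technique – TR-FRET 671 and 617 nm emission · Doses – one concentration, 5 µM, in 0.5% DMSO · Times – 4 h, 22.5 °C incubation · Also added – Eu donor and XL665 acceptor anti-tag antibodies · Measure – percent inhibition of core106 dimerization signal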
eIF4E 4G PPI: eIF4E/eIF4G interaction inhibition in translation initiation; P63073+Q04637; TR-FRET eIF4E-eIF4GI(517-606) binding, 2 h; AID 782; inhibition, % at 21.7 µM; hit rate 0.37% among 220,000;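 active means inhibition above about 30%, limit read from the data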;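 further: 0% = full FRET control wells and 100% = background wells lacking eIF4GI fragment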
eIF4H inh: inhibitors of RNA binding by human eIF4H | hit rate 0.94% among 290,000 | eIF4H fluorescence polarization binding assay | inhibition, % at 35 µM;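 further: calls also rest on retests at 20 µM and on dose response follow-up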
PABP polyA inh: PABP-poly(A) binding inhibition; P11940; PABP-poly(A) RNA binding, fluorescence polarization; calls only at 35 µM; hit rate 1% among 290,000;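 further: calls also rest on retests at 20 µM and on dose response follow-up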
The depositor's hits bear a star; i = inactive; ? = inconclusive; . = not tested or not shown; + = active, no number; [ ] = dose if it differs, or a comment. Unless noted, how the calls were made is not given here.

SMILES	MLLE-PAM2 inh	UBC9 SUMO inh	core dimer inh	eIF4E 4G PPI	eIF4H inh	PABP polyA inh
COCCCN(C(=O)c1cc(-c2ccco2)nc2ccccc12)c1c(N)n(Cc2ccccc2)c(=O)[nH]c1=O	7	.	11	.	.	.
Cc1cc2c(N)cccc2nn1	14	77	-4	-1	96*	+
N=c1c(S(=O)(=O)c2ccccc2)cc2c(=O)n3ccccc3nc2n1Cc1ccco1	-13	50*	87*	.	95*	+
NNc1nc2sc3c(c2c(=O)n1Cc1ccccc1)CCC3	-54	40	20	8	64*	+
N#Cc1ccccc1NC(=O)C(=O)NCCCN1CCCC1=O	0	.	1	.	.	.
N=C1S/C(=C\c2cccc3ccccc23)C(=O)N1c1ccc(F)cc1	-8	63*	15	-5	-4	i
CCN(CC)S(=O)(=O)c1cccc(NC(=O)COC(=O)c2n[nH]c(=O)c3ccccc23)c1	-23	-17	-1	1	-1	+
O=C(O)CCNc1cc(N2CCN(C(=O)c3ccco3)CC2)c2noc3c2c1C(=O)c1ccccc1-3	-57	-19	-150	.	101*	+
CC(C)C[C@H](N)c1cn([C@@H](CCCCN)C(=O)N2CCNCC2)nn1	10	2	-1	2	16	+
COC/C=C/C1=CC2=CC(=O)C(C)(OC(=O)c3ccco3)C(=O)C2=CO1 (stereo not drawn)	.	36	51*	19	?	?
CCc1ccccc1NCC(=O)Nc1ccccc1C(=O)OC	2	-9	-5	0	+	i
Cc1ccc(S(=O)(=O)Nc2cc3c(cc2C#N)OCO3)cc1C(N)=O	6	4	-6	.	1	i
Cc1ccc(-c2ccc(/C=N\NC(=O)c3cc4c(ccc5ccccc54)o3)o2)cc1[N+](=O)[O-]	-3	22	21	19	-7	i
CCn1c(=O)c2c(nc(SCC(=O)NC3CCCC3)n2C)n(C)c1=O	13	12	6	.	1	i
O=C(O)c1cc(-c2ccc(/C=C3\NC(=O)N(c4ccccc4)C3=O)o2)ccc1Cl	-3	20	-3	1	41	i
Cc1nc(S/C(=C\c2ccc(-c3ccc(C(=O)O)c(Cl)c3)o2)C(=O)O)n[nH]1	-78	43	.	10	75*	+
Cc1ccc(S(=O)(=O)N2CCCC2)cc1C(=O)N1CCN(Cc2ccccc2)CC1	4	-3	2	.	-9	i
O=C(Nc1ccc(Oc2ccc(Cl)cc2)c(Cl)c1)c1cc(I)cc(I)c1O	-25	59*	21	.	20	i
CCn1c(=N)c(S(=O)(=O)c2ccc(C)cc2)cc2c(=O)n3ccccc3nc21	.	16	5	1	2	i
COc1ccc2c(c1)c(=O)oc1c(C)c(OC(C)C(=O)N[C@@H](Cc3c[nH]c4ccc(O)cc34)C(=O)O)ccc12 (stereo partly drawn)	2	24	1	.	82*	+
Cc1cc2cc(CNC(=O)c3ccc(Br)o3)ccc2[nH]1	57*	2	11	-15	9	i
O=C(CSc1nnc2c3ccccc3c3ccccc3c2n1)Nc1ccccc1F	-10	27	30	-2	85*	i
O=C(Nc1ccccc1N1CCOCC1)c1cc(-c2ccco2)nc2ccccc12	8	21	56*	5	82*	i
Clc1cccc(C2Nc3cccc4cccc(c34)N2)c1Cl	10	31	1	.	103*	+
CNC(=O)c1[nH]cnc1C(=O)N[C@@H](Cc1ccccc1)C(=O)OC(C)(C)C	5	3	-15	3	93*	+
SMILES	MLLE-PAM2 inh	UBC9 SUMO inh	core dimer inh	eIF4E 4G PPI	eIF4H inh	PABP polyA inh
N#Cc1ccc(C23CC4(C2)[C@H](CN(P(=O)(c2ccccc2)c2ccccc2)[C@@H]4c2ccccc2)C3c2ccc(Cl)nc2)cc1 (stereo partly drawn)	2	0	53*	1	-10	i
CCN(CC(=O)Nc1c(F)cccc1F)C(=O)C1CC(=O)N(c2ccccc2OC)C1 (stereo not drawn)	-3	4	5	.	10	+
Cn1cc(C(=O)Nc2ccc(Cl)c(Cl)c2)cn1	1	.	-1	.	.	.
Cc1ccc(-c2cc(-c3ccc(Cl)cc3)c(C#N)c(N)n2)o1	-9	34	27	72*[fluorescence artefact?]	91	i
COc1ccc(OC)c(CN2CCN(C(=O)[C@@H](NC(=O)c3cccc(C)c3)C(C)C)CC2)c1	7	.	.	.	.	.
CCN(CC)c1ccc(C(=O)NNC(=O)Cn2c(=O)cnc3ccccc32)cc1	0	.	.	.	.	.
CC(c1ccccc1)N1CCc2[nH]c(=S)[nH]c(=O)c2C1 (stereo not drawn)	39*	12	-2	-1	4	i
O=Cc1ccc(O)cc1O	-4	12	-2	.	-4	i
CN(CCc1ccccn1)C(=O)CCC1CCCN(C(=O)c2cccc(N(C)C)c2)C1 (stereo not drawn)	10	9	12	.	0	i
O=c1[nH]ncc(N2CCN(C(c3ccccc3)c3ccccc3)CC2)c1Cl	-12	4	0	8	-9	i
O=C(NCCOc1cccc2cccnc12)c1cccs1	17	20	4	-2	+	+
COC/C=C/C1=CC2=CC(=O)C(C)(OC(=O)c3cnc4ccccc4n3)C(=O)C2=CN1Cc1ccc(OC)cc1 (stereo not drawn)	6	8	37	5	50*	i
Cc1nc2sc3c(c2c(=O)o1)CCC3	12	4	-12	3	9	i
N#CC1(NC(=O)COC(=O)/C=C/c2ccc3ccccc3n2)CCCCC1	-48	2	48*	.	29	i
Cn1c(=O)[nH]c(=O)c2c1nc(CN1CCN(Cc3ccccc3)CC1)n2CC(N)=O	6	4	2	0	-8	i
Cn1c(=O)c2ncn(C)c2n(C)c1=O	5	.	.	.	.	.
CC(C)(C)c1ccc(C(=O)NCC(=O)NCc2ccccn2)cc1	3	.	.	.	.	.
O=C(NCCS(=O)(=O)NC1CCCCC1)c1ccc2c(c1)OCO2	20	.	0	.	.	.
COc1cc(C(=S)N2CCOCC2)cc(OC)c1OS(=O)(=O)c1ccc(C)cc1	42*	8	1	.	-1	i
CC(C)OC(=O)C1OC1(C)c1ccccc1 (stereo not drawn)	-1	.	.	.	.	.
COc1cc(C(=O)N2CCN(S(=O)(=O)c3cccc(F)c3)CC2)ccc1OCC(=O)N1CCOCC1	-11	.	1	.	.	.
CN(C1CCCCC1)S(=O)(=O)c1ccc(NC(=S)NC(=O)c2cccs2)cc1	43*	-11	6	-4	-6	i
Cc1ccc(NC(=S)Nc2ccccn2)cc1C	40*	16	2	-3	1	i
CC(=O)NCCOc1cccc2cccnc12	-11	18	-6	-3	-24	i
O=[N+]([O-])/C=C1\C=CC=CN1Cc1ccc(Cl)cc1	-13	12	2	.	-5	i

Source: PubChem BioAssay (several laboratories)
